ChEMBL document CHEMBL2157865, “Novel 3-substituted-1-aryl-5-phenyl-6-anilinopyrazolo[3,4-d]pyrimidin-4-ones: docking, synthesis and pharmacological evaluation as a potential anti-inflammatory agents” (Bioorg Med Chem Lett, 2012)

Columns and labels:
Rattus norvegicus [1] = assay: Antiinflammatory activity in Wistar albino rat assessed as inhibition of carrageenan-induced paw edema at 25 mg/kg, po after 1 hr (reference value: 0.85 +/- 0.01%); type: functional
Rattus norvegicus [2] = assay: Antiinflammatory activity in Wistar albino rat assessed as inhibition of carrageenan-induced paw edema at 25 mg/kg, po after 2 hrs (reference value: 1.11 +/- 0.02%); type: functional
Rattus norvegicus [3] = assay: Antiinflammatory activity in Wistar albino rat assessed as inhibition of carrageenan-induced paw edema at 25 mg/kg, po after 3 hrs (reference value: 1.08 +/- 0.41%); type: functional
Rattus norvegicus [4] = assay: Toxicity in Wistar albino rat assessed as ulcer index at 75 mg/kg/day, po administered for 4 days measured after 12 hrs fasting post-last dose; type: organism-based; parameters: route oral; details: in vivo
Summary of the method: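 Male Wistar albino rats, 170–200 g, six per group, with control and standard groups. Compounds suspended in 1% w/v Tween 80 in water and dosed orally at 75 mg/kg/day on all 4 days. Rats fasted 12 h after last dose, then decapitated. Stomach opened along greater curvature and washed with distilled water and Krebs solution. Gastric lesions counted and ulcer index calculated per Szelenyi and Thiemer.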

Compound | inhibition in vivo at 25 mg/kg (Rattus norvegicus [1]) | inhibition in vivo at 25 mg/kg (Rattus norvegicus [2]) | inhibition in vivo at 25 mg/kg (Rattus norvegicus [3]) | UI (Rattus norvegicus [4])
Cc1ccc(Nc2nn(-c3ccc([N+](=O)[O-])cc3)c3nc(Nc4ccccc4)n(-c4ccccc4)c(=O)c23)cc1 | 46.6% | 39.8% | 30.2% | 16.72
Cc1ccc(-c2cc(C(F)(F)F)nn2-c2ccc(S(N)(=O)=O)cc2)cc1 [CELECOXIB] | 78.1% | 58.6% | 39.6% | 9.58
O=c1c2c(Nc3ccc(Cl)cc3)nn(-c3ccccc3)c2nc(Nc2ccccc2)n1-c1ccccc1 | 47.5% | 44% | 28.6% | 
CSc1nn(-c2ccc(S(N)(=O)=O)cc2)c2nc(Nc3ccccc3)n(-c3ccccc3)c(=O)c12 | 68.8% | 54.1% | 35.2% | 7.83
Cc1ccc(Nc2nn(-c3ccc(S(N)(=O)=O)cc3)c3nc(Nc4ccccc4)n(-c4ccccc4)c(=O)c23)cc1 | 77% | 63.4% | 43.7% | 9.5
O=c1c2c(Nc3ccc([N+](=O)[O-])cc3)nn(-c3ccccc3)c2nc(Nc2ccccc2)n1-c1ccccc1 | 29.4% | 29% | 15.1% | 
O=c1c2c(Nc3ccc(Cl)cc3)nn(-c3ccc([N+](=O)[O-])cc3)c2nc(Nc2ccccc2)n1-c1ccccc1 | 39.6% | 39% | 20.6% | 
O=c1c2c(Nc3ccccc3)nn(-c3ccc([N+](=O)[O-])cc3)c2nc(Nc2ccccc2)n1-c1ccccc1 | 43.9% | 40.8% | 14.1% | 
CSc1nn(-c2ccccc2)c2nc(Nc3ccccc3)n(-c3ccccc3)c(=O)c12 | 46.1% | 36.6% | 25.4% | 4.66
O=c1c2c(Nc3ccc([N+](=O)[O-])cc3)nn(-c3ccc([N+](=O)[O-])cc3)c2nc(Nc2ccccc2)n1-c1ccccc1 | 23.9% | 19.4% | 16.8% | 
O=C([O-])Cc1ccccc1Nc1c(Cl)cccc1Cl.[Na+] [DICLOFENAC SODIUM] | 75.8% | 57.2% | 42.8% | 39.17
NS(=O)(=O)c1ccc(-n2nc(Nc3ccccc3)c3c(=O)n(-c4ccccc4)c(Nc4ccccc4)nc32)cc1 | 60.2% | 54.8% | 39.6% | 
Cc1ccc(Nc2nn(-c3ccccc3)c3nc(Nc4ccccc4)n(-c4ccccc4)c(=O)c23)cc1 | 55.7% | 53.4% | 32.9% | 3.2
O=c1c2c(Nc3ccccc3)nn(-c3ccccc3)c2nc(Nc2ccccc2)n1-c1ccccc1 | 48.1% | 43.4% | 17.1% | 
NS(=O)(=O)c1ccc(-n2nc(Nc3ccc([N+](=O)[O-])cc3)c3c(=O)n(-c4ccccc4)c(Nc4ccccc4)nc32)cc1 | 67% | 55.3% | 39.1% | 
NS(=O)(=O)c1ccc(-n2nc(Nc3ccc(Cl)cc3)c3c(=O)n(-c4ccccc4)c(Nc4ccccc4)nc32)cc1 | 69.8% | 56.3% | 38.3% | 
CSc1nn(-c2ccc([N+](=O)[O-])cc2)c2nc(Nc3ccccc3)n(-c3ccccc3)c(=O)c12 | 42.1% | 37.7% | 26.6% | 7.5
